Test results taken from ChEMBL document CHEMBL4425098, “Thiolactomycin-Based Inhibitors of Bacterial β-Ketoacyl-ACP Synthases with in Vivo Activity” (J Med Chem, 2016).
In brackets after ≈: the same amount, converted by molar mass. Activity calls are given as the source filed them. The calls are words filed in the database; no cut-off is given here.

Assays:
[1] = system: Mycobacterium tuberculosis; test: Antibacterial activity against Mycobacterium tuberculosis H37Rv after 6 days by Alamar blue dye-based colorimetric assay; assay type: functional; conditions: 144 h
Method in brief: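 M. tuberculosis H37Rv grown to early-mid log phase in Middlebrook 7H9 with 10% OADC and 0.05% Tween 80, added to 1:2 serial compound dilutions, and grown for 6 days at 37°C. Alamar blue then added for a further 24 h. MIC taken as the concentration preventing visible growth and Alamar blue reduction in all replicates.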

[2] = system: Francisella tularensis; test: Antibacterial activity against Francisella tularensis LVS after 18 to 24 hrs by Alamar blue dye-based colorimetric assay; assay type: functional
[3] = system: Staphylococcus aureus; test: Antibacterial activity against methicillin-sensitive Staphylococcus aureus RN4220 after 18 to 24 hrs by Alamar blue dye-based colorimetric assay; assay type: functional
Method in brief: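 Two-fold serial dilutions from 512 down to 0.25 μg/mL in CAMHB (microbroth dilution); incubated 37 °C for 18–24 h, then Alamar Blue added for a further 4 h. Absorbance read at 570 and 600 nm; percent growth reduction plotted against concentration, MIC90 from non-linear regression; growth and MICs confirmed by optical density.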

[4] = system: Staphylococcus aureus; test: Antibacterial activity against methicillin-resistant Staphylococcus aureus BAA 1762 after 18 to 24 hrs by Alamar blue dye-based colorimetric assay; assay type: functional
[5] = system: Yersinia pestis; test: Antibacterial activity against Yersinia pestis A1122 after 18 to 24 hrs by Alamar blue dye-based colorimetric assay; assay type: functional
[6] = target: T1, 3-oxoacyl-[acyl-carrier-protein] synthase 2 (Staphylococcus aureus, UniProt Q5TKS0); test: Binding affinity to Staphylococcus aureus wild type FabF expressed in Escherichia coli BL21 (DE3) PlysS cells by intrinsic tryptophan fluorescence quenching-based fluorimetric method
T1 sequence (Q5TKS0 whole entry): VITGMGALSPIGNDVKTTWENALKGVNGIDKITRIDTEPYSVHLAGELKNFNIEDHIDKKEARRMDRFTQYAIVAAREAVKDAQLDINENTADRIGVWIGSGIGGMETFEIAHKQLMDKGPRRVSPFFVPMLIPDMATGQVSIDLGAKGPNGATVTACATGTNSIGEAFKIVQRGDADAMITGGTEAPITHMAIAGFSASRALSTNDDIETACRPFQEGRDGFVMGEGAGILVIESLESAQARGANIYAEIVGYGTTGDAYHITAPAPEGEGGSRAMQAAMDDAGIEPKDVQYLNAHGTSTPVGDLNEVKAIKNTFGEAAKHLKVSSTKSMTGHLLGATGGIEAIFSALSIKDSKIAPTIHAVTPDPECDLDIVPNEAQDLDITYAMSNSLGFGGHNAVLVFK

[7] = system: Mycobacterium tuberculosis; test: Binding affinity to Mycobacterium tuberculosis wild type FabB expressed in Mycobacterium smegmatis MC2 155 by WaterLOGSY-based competition assay
[8] = target: 3-oxoacyl-[acyl-carrier-protein] synthase 2 (Staphylococcus aureus, UniProt Q5TKS0, C165Q); test: Binding affinity to Staphylococcus aureus FabF C165Q mutant expressed in Escherichia coli BL21 (DE3) PlysS cells by intrinsic tryptophan fluorescence quenching-based fluorimetric method
Method in brief: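 Kd by quenching of intrinsic tryptophan fluorescence (excitation 280 nm, emission 337 nm). Inhibitor stocks in DMSO or buffer were titrated into 1 μM His-tag-purified enzyme in 50 mM Tris-HCl, 150 mM NaCl, 1 mM DTT, pH 8.5. mtFabB was expressed in M. smegmatis MC²155; saFabF was expressed in E. coli BL21(DE3) pLysS.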

[9] = system: Staphylococcus aureus; test: Antibacterial activity against methicillin-resistant Staphylococcus aureus BAA 1762 infected in Swiss Webster mouse assessed as survival time at 100 mg/kg, sc administered 1 and 25 hrs post infection measured twice a day for 5 days; assay type: functional
Method in brief: (§1)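 Mice made neutropenic with cyclophosphamide 4 days and 1 day before infection. MRSA BAA 1762 was given IP as 0.5 mL of 5×10⁷ cells/mL in BHI. Analogues in water/ethanol, or vancomycin in water, were dosed SC at 100 mg/kg/inj at 1 and 25 h post infection. Survival was checked every 12 h for 5 days, n=6–7 per group. Average survival time was compared with vehicle by one-tailed t test.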

[10] = system: Staphylococcus aureus; test: Antibacterial activity against methicillin-resistant Staphylococcus aureus BAA 1762 infected in sc dosed Swiss Webster mouse assessed as increase in survival rate administered 1 and 25 hrs post infection measured twice a day for 5 days; assay type: functional; conditions: BAA 1762, sc; method in brief: as §1
[11] = system: Klebsiella pneumoniae; test: Antibacterial activity against Klebsiella pneumoniae KPC2ST258 infected in Swiss Webster mouse assessed as survival time at 100 mg/kg, sc administered 1, 12 and 24 hrs post infection measured every 12 hrs for 7 days; assay type: functional
Method in brief: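 K. pneumoniae KPC2ST258 was given IP as 5×10⁶ cfu in BHI broth. Drugs in saline/PEG400/ethanol (40/20/40) were injected SC at 100 mg/kg/inj at 1, 12 and 24 h post infection. Mice were checked every 12 h for 7 days, n=8–10 per group. Average survival time was compared with vehicle by one-tailed t test.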

[12] = system: Burkholderia pseudomallei; test: Antibacterial activity against Burkholderia pseudomallei after 18 to 24 hrs by Alamar blue dye-based colorimetric assay; assay type: functional
[13] = system: Klebsiella pneumoniae; test: Antibacterial activity against Klebsiella pneumoniae KPC2ST258 after 18 to 24 hrs by Alamar blue dye-based colorimetric assay; assay type: functional, organism-based

| Compound | MIC90 [1] [µg/mL] | MIC90 [2] [µg/mL] | MIC90 [3] [µg/mL] | MIC90 [4] [µg/mL] | MIC90 [5] [µg/mL] | Kd [6] [µM] | Activity [7] | Kd [8] [µM] | MSD [9] [days] | ED50 [10] [mg/kg] | MSD [11] [days] | Activity [12] | MIC [12] [µg/mL] | MIC [13] [µg/mL] |
| --- | --- | --- | --- | --- | --- | --- | --- | --- | --- | --- | --- | --- | --- | --- |
| C=C/C(C)=C/[C@@]1(C)SC(=O)C(CCCCc2ccc(-c3ccccc3)cc2)=C1O | 12.5 (≈ 30.9 µM) | 1.9 (≈ 4.7 µM) | 16 (≈ 39.5 µM) | 25 (≈ 61.8 µM) | > 250 | 131 |  |  |  |  |  |  |  |  |
| C=C/C(C)=C/[C@@]1(C)SC(=O)C=C1OCC(=O)NCCN=[N+]=[N-] | > 100 | 39 (≈ 121 µM) | > 64 | > 64 |  |  | inactive |  |  |  |  |  |  |  |
| C=C/C(C)=C/[C@@]1(C)SC(=O)C(C(=O)C(F)(F)F)=C1O | 100 (≈ 342 µM) | 98.1 (≈ 336 µM) | > 64 | 64 (≈ 219 µM) | > 250 | 58.4 |  | 56.2 | 3 | 125 | 5.1 | inactive |  |  |
| C=C/C(C)=C/[C@@]1(C)SC(=O)C(CCCCn2cc(CNC(=O)[C@H](O)C(C)(C)CO)nn2)=C1O | > 100 | 250 (≈ 522 µM) | > 64 | > 100 | > 250 |  |  |  |  |  |  |  |  |  |
| C=C/C(C)=C/[C@@]1(C)SC(=O)C(C(=O)CCC)=C1O | 100 (≈ 375 µM) | 1.8 (≈ 6.76 µM) | 16 (≈ 60.1 µM) | 32 (≈ 120 µM) | > 250 |  |  |  |  |  |  | inactive |  |  |
| C=C/C(C)=C/[C@@]1(C)SC(=O)C(C(=O)CCCCCCCCCCCCCCC)=C1O | 100 (≈ 230 µM) | 3.9 (≈ 8.97 µM) | 0.5 (≈ 1.15 µM) | 1 (≈ 2.3 µM) | > 250 | > 200 |  |  |  |  |  | inactive |  |  |
| C=C/C(C)=C/[C@@]1(C)SC(=O)C=C1O | > 100 | 124 (≈ 632 µM) | 150 (≈ 764 µM) | 100 (≈ 509 µM) | 250 (≈ 1270 µM) |  | inactive |  |  |  |  | inactive |  |  |
| C=C/C(C)=C/[C@@]1(C)SC(=O)C=C1OCC(=O)NCCn1cc(CNC(=O)c2ccc(NS(=O)(=O)c3ccc(F)cc3)cc2)nn1 | > 100 | > 256 | > 64 | > 64 |  |  | inactive |  |  |  |  |  |  |  |
| C=C/C(C)=C/[C@@]1(C)SC(=O)C(CCCCc2ccc(Cl)cc2)=C1O | 100 (≈ 276 µM) | 1.7 (≈ 4.68 µM) | 64 (≈ 176 µM) | 50 (≈ 138 µM) | > 250 |  |  |  |  |  |  |  |  |  |
| C=C/C(C)=C/[C@@]1(C)SC(=O)C(CC)=C1O | 2.5 (≈ 11.1 µM) | 6.9 (≈ 30.8 µM) | 150 (≈ 669 µM) | 125 (≈ 557 µM) | 145 (≈ 646 µM) |  |  |  |  |  |  |  | 32 (≈ 143 µM) |  |
| CN[C@H](CC(C)C)C(=O)N[C@H]1C(=O)N[C@@H](CC(N)=O)C(=O)N[C@H]2C(=O)N[C@H]3C(=O)N[C@H](C(=O)N[C@H](C(=O)O)c4cc(O)cc(O)c4-c4cc3ccc4O)[C@H](O)c3ccc(c(Cl)c3)Oc3cc2cc(c3O[C@@H]2O[C@H](CO)[C@@H](O)[C@H](O)[C@H]2O[C@H]2C[C@](C)(N)[C@H](O)[C@H](C)O2)Oc2ccc(cc2Cl)[C@H]1O [VANCOMYCIN] |  |  |  |  |  |  |  |  | 5 | < 30 |  |  |  |  |
| C=C/C(C)=C/[C@@]1(C)SC(=O)C(CCCCn2cc(CNC(=O)c3ccc(NS(=O)(=O)c4ccc(F)cc4)cc3)nn2)=C1O | 100 (≈ 160 µM) | 250 (≈ 400 µM) | > 64 | > 100 | > 250 |  |  |  |  |  |  |  |  |  |
| GENTAMICIN |  |  |  |  |  |  |  |  |  |  | 6.2 |  |  | < 1 |
